Measurements: ChEMBL document CHEMBL4680065, “Pharmacophore-based screening of diamidine small molecule inhibitors for protein arginine methyltransferases” (RSC Med Chem, 2021)

Legend:
PRMT5/MEP50 complex = PRMT5/MEP50 complex (Homo sapiens, UniProt O14744); experiment: Inhibition of PRMT5/MEP50 (unknown origin) using biotin-labeled histone H4-20 peptide as substrate incubated for 8 mins in presence of [3H]-SAM cofactor by scintillation proximity assay; format: protein-complex assay
Outline: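 Part of a methyltransferase selectivity panel. Test compound was serially diluted into a mixture of enzyme, [3H]-SAM cofactor and substrate. Methylated substrate was quantified by scintillation proximity assay. Reactions were held at initial-rate conditions with substrate turnover under 10%, and substrate concentrations were near Km.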

[1] = biological target: Protein arginine N-methyltransferase 6 (Homo sapiens, UniProt Q96LA8); experiment: Inhibition of PRMT6 (unknown origin) using biotin-labeled SMD1 as substrate incubated for 30 mins in presence of [3H]-SAM cofactor by scintillation proximity assay
Sequence of Protein arginine N-methyltransferase 6 (Q96LA8 whole entry): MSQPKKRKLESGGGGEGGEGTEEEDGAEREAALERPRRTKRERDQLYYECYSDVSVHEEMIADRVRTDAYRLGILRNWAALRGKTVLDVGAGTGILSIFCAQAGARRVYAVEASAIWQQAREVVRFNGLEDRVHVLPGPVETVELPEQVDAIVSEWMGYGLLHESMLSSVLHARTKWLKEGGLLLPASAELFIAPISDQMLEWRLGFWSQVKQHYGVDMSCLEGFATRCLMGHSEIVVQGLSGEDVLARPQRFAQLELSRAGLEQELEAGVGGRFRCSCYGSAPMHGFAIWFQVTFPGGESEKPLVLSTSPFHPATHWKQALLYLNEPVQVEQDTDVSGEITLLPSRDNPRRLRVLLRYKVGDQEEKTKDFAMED

[2] = biological target: T1, Histone-arginine methyltransferase CARM1 (Homo sapiens, UniProt Q86X55); experiment: Inhibition of recombinant GST-tagged CARM1 (unknown origin) expressed in Escherichia coli using […] incubated for 120 mins in presence of [3H]-SAM cofactor by radioactive filter plate assay
T1 sequence (Q86X55 whole entry): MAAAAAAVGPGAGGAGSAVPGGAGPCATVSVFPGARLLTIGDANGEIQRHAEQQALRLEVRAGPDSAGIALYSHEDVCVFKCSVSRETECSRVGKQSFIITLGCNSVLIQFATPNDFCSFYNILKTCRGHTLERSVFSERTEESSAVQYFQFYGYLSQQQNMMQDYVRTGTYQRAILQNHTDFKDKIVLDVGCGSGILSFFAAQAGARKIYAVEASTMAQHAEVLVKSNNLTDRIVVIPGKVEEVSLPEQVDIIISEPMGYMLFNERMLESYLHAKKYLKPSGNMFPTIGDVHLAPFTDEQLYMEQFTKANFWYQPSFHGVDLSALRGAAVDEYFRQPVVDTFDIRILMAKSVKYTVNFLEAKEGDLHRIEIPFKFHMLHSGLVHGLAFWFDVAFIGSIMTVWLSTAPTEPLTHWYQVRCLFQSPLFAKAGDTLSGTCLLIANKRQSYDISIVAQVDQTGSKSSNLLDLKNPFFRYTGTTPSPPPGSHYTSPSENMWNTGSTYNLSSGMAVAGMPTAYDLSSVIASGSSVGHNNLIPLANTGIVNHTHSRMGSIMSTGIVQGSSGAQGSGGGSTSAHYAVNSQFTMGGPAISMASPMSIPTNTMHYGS

[3] = biological target: Protein arginine N-methyltransferase 8 (Homo sapiens, UniProt Q9NR22); experiment: Inhibition of recombinant His-tagged human PRMT8 expressed in Escherichia coli BL21 (DE3) using biotin-labeled histone H4-20 peptide as substrate incubated for 8 mins in presence of [3H]-SAM cofactor by scintillation proximity assay
Sequence of Protein arginine N-methyltransferase 8 (Q9NR22 whole entry): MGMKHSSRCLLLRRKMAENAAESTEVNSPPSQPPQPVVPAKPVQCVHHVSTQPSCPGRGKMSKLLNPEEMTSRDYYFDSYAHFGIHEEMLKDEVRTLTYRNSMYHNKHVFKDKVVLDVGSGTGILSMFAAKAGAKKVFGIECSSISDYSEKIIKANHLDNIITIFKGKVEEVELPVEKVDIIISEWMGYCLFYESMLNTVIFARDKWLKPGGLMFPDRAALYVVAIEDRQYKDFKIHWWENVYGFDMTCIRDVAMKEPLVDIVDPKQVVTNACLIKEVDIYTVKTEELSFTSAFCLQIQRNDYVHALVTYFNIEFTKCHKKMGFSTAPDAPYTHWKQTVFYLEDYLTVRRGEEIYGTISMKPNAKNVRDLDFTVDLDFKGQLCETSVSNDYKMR
Outline: (§1)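 The inhibitor was serially diluted and added to the enzyme, [3H]-SAM and substrate mixture, and methylated substrate was quantified by scintillation proximity assay. Reactions were held at initial rate, with yield under 10% and substrate near Km. PRMT3, PRMT8 and G9a were His-tagged human proteins, and PRMT7 was GST-tagged, all expressed in E. coli and affinity-purified.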

[4] = biological target: T2, Histone-lysine N-methyltransferase EHMT2 (Homo sapiens, UniProt Q96KQ7); experiment: Inhibition of recombinant His-tagged human G9a expressed in Escherichia coli BL21 (DE3) using biotin-labeled histone H3-20 peptide as substrate incubated for 30 mins in presence of [3H]-SAM cofactor by scintillation proximity assay; outline: as §1
T2 sequence (Q96KQ7 whole entry): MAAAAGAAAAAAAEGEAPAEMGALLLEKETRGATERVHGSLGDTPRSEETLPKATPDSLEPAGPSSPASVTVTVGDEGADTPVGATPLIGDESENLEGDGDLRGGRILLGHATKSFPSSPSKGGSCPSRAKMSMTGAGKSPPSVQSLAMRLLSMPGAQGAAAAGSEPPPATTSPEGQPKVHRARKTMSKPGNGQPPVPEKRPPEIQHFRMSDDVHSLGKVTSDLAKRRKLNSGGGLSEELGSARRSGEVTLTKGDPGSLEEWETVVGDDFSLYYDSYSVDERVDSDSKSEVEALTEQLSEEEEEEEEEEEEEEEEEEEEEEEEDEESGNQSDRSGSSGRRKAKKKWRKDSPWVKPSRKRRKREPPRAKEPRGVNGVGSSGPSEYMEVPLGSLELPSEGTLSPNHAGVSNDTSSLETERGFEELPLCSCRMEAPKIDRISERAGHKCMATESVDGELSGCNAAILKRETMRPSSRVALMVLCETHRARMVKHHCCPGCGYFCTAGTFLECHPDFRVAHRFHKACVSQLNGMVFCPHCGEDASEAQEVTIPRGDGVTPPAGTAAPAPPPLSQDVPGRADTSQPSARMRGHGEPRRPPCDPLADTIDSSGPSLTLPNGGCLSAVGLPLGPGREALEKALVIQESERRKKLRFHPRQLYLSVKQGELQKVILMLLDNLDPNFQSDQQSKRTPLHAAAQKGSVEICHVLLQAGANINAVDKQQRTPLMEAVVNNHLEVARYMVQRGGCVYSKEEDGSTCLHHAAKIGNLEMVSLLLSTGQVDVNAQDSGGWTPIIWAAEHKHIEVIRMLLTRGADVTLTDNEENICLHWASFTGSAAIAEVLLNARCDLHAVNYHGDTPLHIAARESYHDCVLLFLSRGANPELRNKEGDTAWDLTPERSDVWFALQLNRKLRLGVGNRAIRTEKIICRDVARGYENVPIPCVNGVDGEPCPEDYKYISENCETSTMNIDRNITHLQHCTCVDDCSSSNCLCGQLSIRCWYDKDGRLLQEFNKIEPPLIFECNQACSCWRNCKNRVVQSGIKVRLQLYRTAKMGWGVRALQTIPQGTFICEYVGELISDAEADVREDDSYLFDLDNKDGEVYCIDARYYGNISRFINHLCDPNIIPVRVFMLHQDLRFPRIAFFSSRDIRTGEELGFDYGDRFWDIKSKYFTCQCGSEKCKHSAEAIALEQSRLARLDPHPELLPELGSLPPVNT

[5] = biological target: Protein arginine N-methyltransferase 3 (Homo sapiens, UniProt O60678); experiment: Inhibition of recombinant human His-tagged PRMT3 expressed in Escherichia coli BL21 (DE3) using biotin-labeled SMD1 as substrate incubated for 10 mins in presence of [3H]-SAM cofactor by scintillation proximity assay; outline: as §1
Sequence of Protein arginine N-methyltransferase 3 (O60678 whole entry): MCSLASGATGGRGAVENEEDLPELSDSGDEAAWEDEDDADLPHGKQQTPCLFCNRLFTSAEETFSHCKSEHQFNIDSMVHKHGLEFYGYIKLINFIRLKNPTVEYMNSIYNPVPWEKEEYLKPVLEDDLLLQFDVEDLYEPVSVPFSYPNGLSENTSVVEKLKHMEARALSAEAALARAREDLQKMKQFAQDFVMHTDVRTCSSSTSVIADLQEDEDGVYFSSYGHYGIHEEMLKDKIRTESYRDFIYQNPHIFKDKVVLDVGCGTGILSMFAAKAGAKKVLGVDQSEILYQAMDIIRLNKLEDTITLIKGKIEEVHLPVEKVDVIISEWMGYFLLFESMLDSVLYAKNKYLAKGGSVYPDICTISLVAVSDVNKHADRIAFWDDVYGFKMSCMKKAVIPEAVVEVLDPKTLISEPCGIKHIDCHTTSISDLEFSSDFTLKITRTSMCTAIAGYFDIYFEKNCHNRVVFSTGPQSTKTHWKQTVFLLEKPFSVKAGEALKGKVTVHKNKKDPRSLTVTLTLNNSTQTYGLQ

[6] = biological target: T3, Protein arginine N-methyltransferase 7 (Homo sapiens, UniProt Q9NVM4); experiment: Inhibition of recombinant GST-tagged PRMT7 (unknown origin) expressed in Escherichia coli using biotin-labeled SMD1 as substrate incubated for 120 mins in presence of [3H]-SAM cofactor by scintillation proximity assay; outline: as §1
T3 sequence (Q9NVM4 whole entry): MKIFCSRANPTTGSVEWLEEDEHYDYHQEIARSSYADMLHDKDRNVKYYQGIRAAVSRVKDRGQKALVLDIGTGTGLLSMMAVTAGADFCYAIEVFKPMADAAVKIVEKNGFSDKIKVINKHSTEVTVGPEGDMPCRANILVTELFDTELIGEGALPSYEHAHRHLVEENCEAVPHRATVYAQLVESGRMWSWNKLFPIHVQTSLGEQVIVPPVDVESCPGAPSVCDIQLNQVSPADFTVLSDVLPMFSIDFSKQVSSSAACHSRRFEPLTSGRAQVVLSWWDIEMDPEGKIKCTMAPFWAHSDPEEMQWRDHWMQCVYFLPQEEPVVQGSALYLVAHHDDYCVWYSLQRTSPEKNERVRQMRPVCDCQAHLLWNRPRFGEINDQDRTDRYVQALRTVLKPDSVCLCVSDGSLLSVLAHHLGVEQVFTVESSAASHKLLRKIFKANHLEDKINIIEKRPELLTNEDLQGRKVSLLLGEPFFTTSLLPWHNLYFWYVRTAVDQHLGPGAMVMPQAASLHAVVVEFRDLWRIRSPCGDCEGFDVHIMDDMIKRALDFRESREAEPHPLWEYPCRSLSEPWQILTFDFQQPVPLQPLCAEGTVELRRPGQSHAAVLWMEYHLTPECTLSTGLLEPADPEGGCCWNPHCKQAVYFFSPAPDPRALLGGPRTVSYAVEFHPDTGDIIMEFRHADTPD

[7] = biological target: Protein arginine N-methyltransferase 1 (Homo sapiens, UniProt Q99873); experiment: Inhibition of recombinant human His-tagged PRMT1 expressed in Escherichia coli BL21 (DE3) using biotin-labeled histone H4-20 as substrate incubated for 8 mins in presence of [3H]-SAM cofactor by scintillation proximity assay
Sequence of Protein arginine N-methyltransferase 1 (Q99873 whole entry): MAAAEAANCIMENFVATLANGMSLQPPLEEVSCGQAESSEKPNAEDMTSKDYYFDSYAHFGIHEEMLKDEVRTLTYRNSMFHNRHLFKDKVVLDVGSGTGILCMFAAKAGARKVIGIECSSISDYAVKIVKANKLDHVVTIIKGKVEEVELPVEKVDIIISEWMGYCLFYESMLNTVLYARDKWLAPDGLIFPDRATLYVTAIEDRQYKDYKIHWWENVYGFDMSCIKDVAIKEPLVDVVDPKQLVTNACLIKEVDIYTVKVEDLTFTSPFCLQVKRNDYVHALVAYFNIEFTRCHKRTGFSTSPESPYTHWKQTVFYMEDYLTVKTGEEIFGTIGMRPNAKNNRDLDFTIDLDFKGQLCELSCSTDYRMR

Sequence of PRMT5/MEP50 complex (O14744 whole entry): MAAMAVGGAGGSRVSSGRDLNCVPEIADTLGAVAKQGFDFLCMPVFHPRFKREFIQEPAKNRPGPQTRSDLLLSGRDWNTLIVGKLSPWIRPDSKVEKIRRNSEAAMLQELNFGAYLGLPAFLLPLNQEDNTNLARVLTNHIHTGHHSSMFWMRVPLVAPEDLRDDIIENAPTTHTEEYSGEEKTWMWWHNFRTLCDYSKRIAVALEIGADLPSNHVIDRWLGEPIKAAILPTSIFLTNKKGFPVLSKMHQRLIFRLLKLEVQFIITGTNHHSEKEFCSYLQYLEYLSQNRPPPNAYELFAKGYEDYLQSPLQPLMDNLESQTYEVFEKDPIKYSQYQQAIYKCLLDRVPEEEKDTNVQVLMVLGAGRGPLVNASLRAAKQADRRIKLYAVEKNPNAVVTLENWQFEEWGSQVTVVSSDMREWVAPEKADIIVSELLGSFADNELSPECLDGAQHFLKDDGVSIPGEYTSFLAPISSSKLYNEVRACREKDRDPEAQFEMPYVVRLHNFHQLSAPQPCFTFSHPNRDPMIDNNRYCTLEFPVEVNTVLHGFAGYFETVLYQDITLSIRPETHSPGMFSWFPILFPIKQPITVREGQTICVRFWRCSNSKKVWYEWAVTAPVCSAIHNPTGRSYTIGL
Sequence of PRMT5/MEP50 complex (Q9BQA1 whole entry, further chain): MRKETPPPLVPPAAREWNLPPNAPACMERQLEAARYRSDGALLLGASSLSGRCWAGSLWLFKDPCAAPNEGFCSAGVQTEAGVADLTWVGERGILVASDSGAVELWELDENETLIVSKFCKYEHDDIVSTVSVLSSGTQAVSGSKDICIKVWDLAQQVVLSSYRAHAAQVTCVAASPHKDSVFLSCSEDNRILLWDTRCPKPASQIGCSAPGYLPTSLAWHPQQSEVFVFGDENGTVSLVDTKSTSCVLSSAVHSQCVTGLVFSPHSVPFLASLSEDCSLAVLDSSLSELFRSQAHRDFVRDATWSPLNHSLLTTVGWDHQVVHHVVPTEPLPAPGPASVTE

CNCC(=O)NC1=CC2C(=O)c3ccc(NC(=O)CNC)cc3C(=O)C2C=C1 (stereo not given)
IC50 (PRMT5/MEP50 complex): > 500 µM | IC50 [1]: 84.5 µM | IC50 [2]: 12.4 µM | IC50 [3]: 43.7 µM | IC50 [4]: > 1000 µM | IC50 [5]: 11.6 µM | IC50 [6]: 288 µM

C(=C\c1cc2ccc(C3=NCCN3)cc2[nH]1)/c1ccc(Oc2ccc(C3=NCCN3)cc2)cc1
IC50 [7]: 16.3 µM

C(=C/c1cc2ccc(C3=NCCN3)cc2o1)/c1cc2ccc(C3=NCCN3)cc2[nH]1
IC50 [7]: 7.6 µM

N=C(N)c1ccc2[nH]c(/C=C/c3cc4ccc(C(=N)N)cc4o3)cc2c1
IC50 [7]: 7.5 µM

N=C(N)c1ccc(-c2ccc(-c3ccc(C(=N)N)cc3)o2)cc1 [FURAMIDINE]
IC50 [7]: 8.9 µM

C(=C\c1cc2ccc(C3=NCCN3)cc2[nH]1)/c1cc2ccc(C3=NCCN3)cc2[nH]1
IC50 [7]: 6.2 µM

C(=C/c1cc2ccc(C3=NCCN3)cc2o1)/c1cc2cc(C3=NCCN3)ccc2[nH]1
IC50 [7]: 7.9 µM

N=C(N)c1ccc2sc(/C=C/c3cc4ccc(C(=N)N)cc4o3)cc2c1
IC50 [7]: 16.5 µM

C1=C(/C=C/c2ccc3cc(C4=NCCN4)[nH]c3c2)Cc2cc(C3=NCCN3)ccc21
IC50 [7]: 5 µM

O=C(Nc1ccc(C2=NCCN2)cc1)c1cc2cc(C3=NCCN3)ccc2o1
IC50 [7]: > 100 µM

O=C(Nc1ccc(C2=NCCN2)cc1)c1cc2ccc(C3=NCCN3)cc2o1
IC50 [7]: > 100 µM

N=C(N)c1ccc(/C=C/c2cc3cc(C(=N)N)ccc3o2)cc1
IC50 [7]: 10 µM

N=C(N)c1ccc2[nH]c(/C=C/c3cc4cc(C(=N)N)ccc4o3)cc2c1
IC50 [7]: 7.7 µM

c1cc2cc(-c3ccc4oc(C5=NCCN5)cc4c3)[nH]c2cc1C1=NCCN1
IC50 (PRMT5/MEP50 complex): > 500 µM | IC50 [1]: 12.9 µM | IC50 [2]: 155 µM | IC50 [3]: 60.1 µM | IC50 [4]: 39.7 µM | IC50 [5]: 19 µM | IC50 [6]: 248 µM

N=C(N)c1ccc2cc(/C=C/c3cc4ccc(C(=N)N)cc4o3)[nH]c2c1
IC50 [7]: 2.4 µM

N=C(N)c1ccc2cc(CCc3cc4ccc(C(=N)N)cc4o3)[nH]c2c1
IC50 [7]: > 10 µM

CNC(=N)N/N=C(/C)c1ccc2oc3ccc(/C(C)=N/NC(=N)NC)cc3c2c1
IC50 (PRMT5/MEP50 complex): 18.9 µM | IC50 [1]: 6.01 µM | IC50 [2]: 15.5 µM | IC50 [3]: 17.6 µM | IC50 [4]: 4.7 µM | IC50 [5]: 8.2 µM | IC50 [6]: 23.3 µM | IC50 [7]: 6.9 µM

N=C(N)c1ccc(NC(=O)c2cc3cc(C(=N)N)ccc3o2)cc1
IC50 [7]: > 100 µM

N=C(N)c1ccc(NC(=O)c2cc3ccc(C(=N)N)cc3o2)cc1
IC50 [7]: > 100 µM

Nc1nc(N)c2nc3c(ccc4ccccc43)nc2n1
IC50 (PRMT5/MEP50 complex): 62.1 µM | IC50 [1]: 62.9 µM | IC50 [2]: 9.1 µM | IC50 [3]: 167 µM | IC50 [4]: 81.5 µM | IC50 [5]: 55.7 µM | IC50 [6]: 126 µM
